{
  "source": "ChEMBL document CHEMBL4393708",
  "about": "“Pyridinylimidazoles as dual glycogen synthase kinase 3β/p38α mitogen-activated protein kinase inhibitors” (Eur J Med Chem, 2019)",
  "key": {"[1]": {"assay": "Ratio of drug concentration in RjOrl:Swiss CD-1 mouse brain at 10 mg/kg, iv to IC50 for p38alpha MAPK (unknown origin)", "type": "ADME, organism-based", "settings": "in vivo", "outline": "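Adult male mice received a single 10 mg/kg intravenous dose. After the final plasma sample at 2 h, the mice were sacrificed and brains dissected. Brain concentration was measured by LC-MS and related to the in vitro IC50 values for GSK3β and p38α.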"}, "hERG (KCNH2)": {"target": "hERG (KCNH2) (Homo sapiens, UniProt Q12809)", "assay": "Inhibition of tracer Red binding to human ERG expressed in membranes at 10 uM after 4 hrs by fluorescence polarization assay relative to control", "settings": "membranes expressing human ERG, probe tracer Red"}, "[2]": {"assay": "Metabolic stability in human liver microsomes assessed as parent compound remaining after 60 mins by LC-MS analysis relative to control", "type": "ADME, Microsome", "settings": "read-out: Stability"}, "[3]": {"target": "Fibroblast growth factor receptor 1 (Homo sapiens) (UniProt P11362)", "sequence (P11362 22-822 limits assumed)": "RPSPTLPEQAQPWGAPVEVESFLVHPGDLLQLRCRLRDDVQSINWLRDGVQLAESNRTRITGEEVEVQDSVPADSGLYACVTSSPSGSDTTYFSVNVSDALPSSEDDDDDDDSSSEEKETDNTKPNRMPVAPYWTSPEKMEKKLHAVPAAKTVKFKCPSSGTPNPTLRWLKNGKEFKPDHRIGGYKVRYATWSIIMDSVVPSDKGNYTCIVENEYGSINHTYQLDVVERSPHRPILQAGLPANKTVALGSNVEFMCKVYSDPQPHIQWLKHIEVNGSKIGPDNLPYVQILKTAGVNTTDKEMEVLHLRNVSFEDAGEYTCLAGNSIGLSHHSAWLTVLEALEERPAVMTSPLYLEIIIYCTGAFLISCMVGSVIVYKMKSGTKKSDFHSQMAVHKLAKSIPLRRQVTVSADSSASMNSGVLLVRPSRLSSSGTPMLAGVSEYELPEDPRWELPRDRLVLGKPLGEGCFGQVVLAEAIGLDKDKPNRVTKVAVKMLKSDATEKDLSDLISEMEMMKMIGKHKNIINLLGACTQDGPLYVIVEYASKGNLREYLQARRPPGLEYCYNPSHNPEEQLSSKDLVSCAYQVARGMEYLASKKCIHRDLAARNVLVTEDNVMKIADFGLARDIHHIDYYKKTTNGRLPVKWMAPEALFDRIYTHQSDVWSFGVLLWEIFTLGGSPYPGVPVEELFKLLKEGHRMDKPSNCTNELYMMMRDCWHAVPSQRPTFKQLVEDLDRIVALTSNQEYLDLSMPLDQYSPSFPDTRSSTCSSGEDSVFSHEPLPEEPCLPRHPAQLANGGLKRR", "assay": "Inhibition of human recombinant FGFR at 1 uM using Ulight-CAGAGAIETDKEYYTVKD as substrate measured after 60 mins in presence of ATP by LANCE assay relative to control", "outline": "(§1)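 Kinase panel run by an outside provider (Eurofins Cerep) in a LANCE assay, single test concentration of 1 µM, results as percent inhibition.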"}, "CYP1A2": {"target": "CYP1A2 (Homo sapiens, UniProt P05177)", "sequence (P05177 whole entry)": "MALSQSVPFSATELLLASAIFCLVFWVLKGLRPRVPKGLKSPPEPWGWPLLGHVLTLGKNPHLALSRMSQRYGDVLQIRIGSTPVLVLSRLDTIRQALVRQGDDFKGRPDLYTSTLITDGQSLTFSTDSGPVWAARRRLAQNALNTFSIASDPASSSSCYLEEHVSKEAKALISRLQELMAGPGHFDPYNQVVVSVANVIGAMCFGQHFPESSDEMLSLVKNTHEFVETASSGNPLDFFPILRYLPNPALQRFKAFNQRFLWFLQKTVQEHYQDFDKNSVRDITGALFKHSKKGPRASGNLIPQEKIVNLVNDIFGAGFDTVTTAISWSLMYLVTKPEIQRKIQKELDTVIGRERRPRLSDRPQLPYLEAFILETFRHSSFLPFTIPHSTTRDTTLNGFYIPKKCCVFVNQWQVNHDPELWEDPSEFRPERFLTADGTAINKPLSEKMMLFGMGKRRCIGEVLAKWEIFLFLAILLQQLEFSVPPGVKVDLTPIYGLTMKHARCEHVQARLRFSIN", "assay": "Inhibition of human recombinant CYP1A2 expressed in baculovirus infected insect cells using 3-cyano-7-ethoxycoumarin as substrate at 10 uM in presence of NADPH by fluorimetric analysis relative to control", "type": "ADME", "settings": "probe 3-cyano-7-ethoxycoumarin"}, "[4]": {"target": "Serine/threonine-protein kinase Chk2 (Homo sapiens) (UniProt O96017)", "assay": "Inhibition of human recombinant CHK2 at 1 uM using CREBtide as substrate incubated for 15 mins in presence of ATP by LANCE assay relative to control", "outline": "as §1"}, "[5]": {"target": "Fibroblast growth factor receptor 3 (Homo sapiens) (UniProt P22607)", "assay": "Inhibition of human recombinant FGFR3 at 1 uM using Ulight-CAGAGAIETDKEYYTVKD as substrate measured after 90 mins in presence of ATP by LANCE assay relative to control", "outline": "as §1"}, "[6]": {"target": "Mitogen-activated protein kinase 14 (Homo sapiens, UniProt Q16539)", "assay": "Inhibition of human recombinant SAPK2A at 1 uM using Ulight-CFFKNIVTPRTPPPSQGK-amide as substrate measured after 30 mins in presence of ATP by LANCE assay relative to control", "outline": "as §1"}, "CYP2C9": {"target": "CYP2C9 (Homo sapiens, UniProt P11712)", "assay": "Inhibition of human recombinant CYP2C9 expressed in baculovirus infected insect cells using OOMR as substrate at 10 uM in presence of NADPH by fluorimetric analysis relative to control", "type": "ADME", "settings": "probe OOMR"}, "[7]": {"assay": "Drug uptake in RjOrl:Swiss CD-1 mouse brain at 10 mg/kg, iv administered as single dose measured after 2 hrs by LC-MS analysis", "type": "ADME, organism-based", "settings": "read-out: Drug uptake", "outline": "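Adult male RjOrl:Swiss CD-1 mice got one intravenous dose of 10 mg/kg. Plasma was sampled at 10, 30 and 120 min. After the last sample the mice were sacrificed and brains dissected. Blood and brain samples were prepared and analysed by LC-MS for parent and sulfoxide metabolite; brain levels reported as ng/g.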"}, "[8]": {"assay": "Plasma clearance in RjOrl:Swiss CD-1 mouse at 10 mg/kg, iv administered as single dose measured after 10 mins by LC-MS analysis", "type": "ADME, organism-based", "outline": "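Adult male mice received a single 10 mg/kg intravenous injection. Plasma was sampled at 10, 30 and 120 min after dosing. Samples were prepared and analyzed by LC-MS.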"}, "[9]": {"target": "Fibroblast growth factor receptor 2 (Homo sapiens) (UniProt P21802)", "sequence (P21802 22-821 limits assumed)": "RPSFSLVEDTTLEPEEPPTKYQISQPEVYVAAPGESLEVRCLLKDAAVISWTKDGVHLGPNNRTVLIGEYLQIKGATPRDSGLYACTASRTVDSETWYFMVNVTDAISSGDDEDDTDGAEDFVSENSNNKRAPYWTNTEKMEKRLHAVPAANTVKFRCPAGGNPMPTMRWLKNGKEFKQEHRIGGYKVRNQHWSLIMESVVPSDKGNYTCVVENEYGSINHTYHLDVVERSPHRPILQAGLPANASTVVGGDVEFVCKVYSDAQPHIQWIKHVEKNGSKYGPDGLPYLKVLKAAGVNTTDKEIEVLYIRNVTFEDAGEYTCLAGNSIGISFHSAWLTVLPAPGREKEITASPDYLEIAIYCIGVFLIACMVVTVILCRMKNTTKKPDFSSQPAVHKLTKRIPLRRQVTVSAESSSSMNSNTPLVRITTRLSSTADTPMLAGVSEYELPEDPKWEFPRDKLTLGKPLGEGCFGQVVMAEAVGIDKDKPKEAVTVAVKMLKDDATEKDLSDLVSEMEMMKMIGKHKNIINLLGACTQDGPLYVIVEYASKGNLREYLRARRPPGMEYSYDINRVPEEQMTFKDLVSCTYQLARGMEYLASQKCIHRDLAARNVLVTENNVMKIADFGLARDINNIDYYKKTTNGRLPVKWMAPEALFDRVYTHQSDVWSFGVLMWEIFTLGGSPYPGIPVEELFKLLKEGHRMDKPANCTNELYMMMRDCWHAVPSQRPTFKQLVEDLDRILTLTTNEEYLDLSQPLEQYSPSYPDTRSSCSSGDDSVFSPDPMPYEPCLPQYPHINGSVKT", "assay": "Inhibition of human recombinant FGFR2 at 1 uM using Ulight-CAGAGAIETDKEYYTVKD as substrate measured after 15 mins in presence of ATP by LANCE assay relative to control", "outline": "as §1"}, "[10]": {"target": "Serine/threonine-protein kinase PAK 4 (Homo sapiens) (UniProt O96013)", "assay": "Inhibition of human recombinant PAK4 at 1 uM using Ulight-RRRSLLE as substrate measured after 30 mins in presence of ATP by LANCE assay relative to control", "outline": "as §1"}, "[11]": {"target": "MAP kinase-activated protein kinase 2 (Homo sapiens) (UniProt P49137)", "assay": "Inhibition of human recombinant MAPKAPK2 at 1 uM using CREBtide as substrate measured after 15 mins in presence of ATP by LANCE assay relative to control", "outline": "as §1"}, "[12]": {"target": "Inhibitor of nuclear factor kappa-B kinase subunit alpha (Homo sapiens) (UniProt O15111)", "assay": "Inhibition of human recombinant IKKalpha at 1 uM using Ulight-IKappaB-alpha as substrate measured after 30 mins in presence of ATP by LANCE assay relative to control", "outline": "as §1"}, "[13]": {"target": "Serine/threonine-protein kinase PAK 2 (Homo sapiens) (UniProt Q13177)", "sequence (Q13177 whole entry)": "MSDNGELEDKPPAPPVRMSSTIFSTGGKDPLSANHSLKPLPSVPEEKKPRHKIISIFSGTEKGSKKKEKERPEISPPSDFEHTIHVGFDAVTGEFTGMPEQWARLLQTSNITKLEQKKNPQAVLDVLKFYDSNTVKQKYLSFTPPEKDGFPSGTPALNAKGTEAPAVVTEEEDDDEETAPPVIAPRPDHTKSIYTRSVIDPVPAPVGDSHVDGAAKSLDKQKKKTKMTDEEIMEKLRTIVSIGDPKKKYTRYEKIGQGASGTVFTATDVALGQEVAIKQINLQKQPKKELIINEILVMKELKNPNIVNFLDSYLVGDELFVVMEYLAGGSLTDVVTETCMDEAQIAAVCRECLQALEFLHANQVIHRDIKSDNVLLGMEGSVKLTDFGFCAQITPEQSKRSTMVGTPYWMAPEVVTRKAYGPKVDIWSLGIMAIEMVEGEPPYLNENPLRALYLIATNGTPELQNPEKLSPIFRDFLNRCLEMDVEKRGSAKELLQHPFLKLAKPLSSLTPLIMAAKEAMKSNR", "assay": "Inhibition of human recombinant PAK2 at 1 uM using Ulight-RRRSLLE as substrate measured after 60 mins in presence of ATP by LANCE assay relative to control", "outline": "as §1"}, "[14]": {"target": "MAP kinase-interacting serine/threonine-protein kinase 2 (Homo sapiens) (UniProt Q9HBH9)", "sequence (Q9HBH9 whole entry, looked up)": "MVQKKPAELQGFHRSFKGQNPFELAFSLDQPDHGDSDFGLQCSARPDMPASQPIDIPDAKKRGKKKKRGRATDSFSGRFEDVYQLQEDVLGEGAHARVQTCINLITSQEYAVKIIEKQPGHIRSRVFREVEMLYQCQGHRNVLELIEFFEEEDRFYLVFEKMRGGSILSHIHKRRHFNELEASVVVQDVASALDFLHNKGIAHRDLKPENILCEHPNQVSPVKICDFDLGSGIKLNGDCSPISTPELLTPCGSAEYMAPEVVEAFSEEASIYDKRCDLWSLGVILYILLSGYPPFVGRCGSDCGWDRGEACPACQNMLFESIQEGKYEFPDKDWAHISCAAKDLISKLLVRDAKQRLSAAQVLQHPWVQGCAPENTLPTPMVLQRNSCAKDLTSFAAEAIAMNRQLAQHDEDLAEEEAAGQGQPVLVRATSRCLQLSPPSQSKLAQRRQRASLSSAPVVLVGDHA", "assay": "Inhibition of human recombinant MNK2 at 1 uM using CREBtide as substrate measured after 90 mins in presence of ATP by LANCE assay relative to control", "outline": "as §1"}, "[15]": {"target": "Interleukin-1 receptor-associated kinase 4 (Homo sapiens) (UniProt Q9NWZ3)", "assay": "Inhibition of human recombinant IRAK4 at 1 uM using Ulight-FLGFTYVAP as substrate measured after 90 mins in presence of ATP by LANCE assay relative to control", "outline": "as §1"}, "[16]": {"assay": "Metabolic stability in human liver microsomes assessed as parent compound remaining after 240 mins by LC-MS analysis relative to control", "type": "ADME, Microsome", "settings": "read-out: Stability"}, "[17]": {"target": "Ephrin type-B receptor 4 (Homo sapiens) (UniProt P54760)", "assay": "Inhibition of human recombinant EPHB4 at 1 uM using Ulight-TK peptide as substrate measured after 90 mins in presence of ATP by LANCE assay relative to control", "outline": "as §1"}, "[18]": {"target": "Vascular endothelial growth factor receptor 2 (Homo sapiens) (UniProt P35968)", "sequence (P35968 whole entry)": "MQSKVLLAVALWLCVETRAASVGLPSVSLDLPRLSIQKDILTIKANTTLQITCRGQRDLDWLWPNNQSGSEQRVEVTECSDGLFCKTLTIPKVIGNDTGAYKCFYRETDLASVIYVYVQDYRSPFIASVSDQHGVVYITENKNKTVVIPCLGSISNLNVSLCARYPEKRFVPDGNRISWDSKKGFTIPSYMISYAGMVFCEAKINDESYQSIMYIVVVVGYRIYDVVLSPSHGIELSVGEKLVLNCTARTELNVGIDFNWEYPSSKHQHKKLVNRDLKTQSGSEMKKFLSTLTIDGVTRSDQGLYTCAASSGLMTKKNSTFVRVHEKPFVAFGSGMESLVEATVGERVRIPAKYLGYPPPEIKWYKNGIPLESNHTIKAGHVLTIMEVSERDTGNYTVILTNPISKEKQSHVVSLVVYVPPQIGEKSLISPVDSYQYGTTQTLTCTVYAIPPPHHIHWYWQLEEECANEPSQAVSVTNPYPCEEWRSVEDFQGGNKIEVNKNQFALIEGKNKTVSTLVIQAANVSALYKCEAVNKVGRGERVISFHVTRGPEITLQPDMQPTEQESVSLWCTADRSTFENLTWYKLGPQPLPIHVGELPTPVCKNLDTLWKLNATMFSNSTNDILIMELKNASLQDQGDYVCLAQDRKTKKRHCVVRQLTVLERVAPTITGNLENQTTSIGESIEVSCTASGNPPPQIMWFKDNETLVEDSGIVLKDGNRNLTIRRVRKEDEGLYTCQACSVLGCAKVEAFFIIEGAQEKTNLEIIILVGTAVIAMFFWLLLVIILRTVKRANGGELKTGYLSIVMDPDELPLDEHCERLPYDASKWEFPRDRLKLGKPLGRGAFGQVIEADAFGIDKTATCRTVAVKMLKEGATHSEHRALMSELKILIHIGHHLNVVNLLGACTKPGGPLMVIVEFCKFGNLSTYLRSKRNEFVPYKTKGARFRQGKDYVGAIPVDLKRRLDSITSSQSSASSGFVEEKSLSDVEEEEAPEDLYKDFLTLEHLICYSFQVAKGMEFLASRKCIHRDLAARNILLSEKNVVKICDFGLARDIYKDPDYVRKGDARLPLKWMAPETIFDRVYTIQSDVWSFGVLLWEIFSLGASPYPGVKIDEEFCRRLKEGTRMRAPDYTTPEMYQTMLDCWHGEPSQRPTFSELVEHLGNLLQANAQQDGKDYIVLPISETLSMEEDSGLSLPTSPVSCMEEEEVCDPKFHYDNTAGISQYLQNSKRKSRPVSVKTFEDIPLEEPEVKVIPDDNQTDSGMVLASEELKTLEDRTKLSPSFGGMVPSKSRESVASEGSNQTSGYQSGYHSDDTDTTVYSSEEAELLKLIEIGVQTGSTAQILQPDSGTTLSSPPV", "assay": "Inhibition of human recombinant KDR at 1 uM using Ulight-CAGAGAIETDKEYYTVKD as substrate measured after 60 mins in presence of ATP by LANCE assay relative to control", "outline": "as §1"}, "[19]": {"target": "RAC-alpha serine/threonine-protein kinase (Homo sapiens) (UniProt P31749)", "assay": "Inhibition of recombinant human AKT1 at 1 uM using CREBtide as substrate measured after 60 mins in presence of ATP by LANCE assay relative to control"}, "[20]": {"assay": "Metabolic stability in human liver microsomes assessed as parent compound remaining after 120 mins by LC-MS analysis relative to control", "type": "ADME, Microsome", "settings": "read-out: Stability"}, "[21]": {"target": "Protein kinase C beta type (Homo sapiens) (UniProt P05771)", "assay": "Inhibition of human recombinant PKCbeta at 1 uM using CREBtide as substrate measured after 15 mins in presence of ATP by LANCE assay relative to control", "outline": "as §1"}, "[22]": {"target": "Mitogen-activated protein kinase 8 (Homo sapiens) (UniProt P45983)", "sequence (P45983 whole entry)": "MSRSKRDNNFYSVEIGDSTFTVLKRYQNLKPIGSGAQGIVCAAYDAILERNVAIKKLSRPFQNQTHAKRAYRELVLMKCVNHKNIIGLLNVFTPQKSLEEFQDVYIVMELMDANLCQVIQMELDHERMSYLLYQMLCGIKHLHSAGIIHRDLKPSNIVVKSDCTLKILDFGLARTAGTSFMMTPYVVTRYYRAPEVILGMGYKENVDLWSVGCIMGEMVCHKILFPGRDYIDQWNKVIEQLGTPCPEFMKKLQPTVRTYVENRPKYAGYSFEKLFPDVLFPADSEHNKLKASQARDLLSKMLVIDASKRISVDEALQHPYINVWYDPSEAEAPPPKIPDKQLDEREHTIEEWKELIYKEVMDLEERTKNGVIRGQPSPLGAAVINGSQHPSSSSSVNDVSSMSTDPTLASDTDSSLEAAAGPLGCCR", "assay": "Inhibition of human recombinant JNK1 at 1 uM using Ulight-CFFKNIVTPRTPPPSQGK-amide as substrate measured after 60 mins in presence of ATP by LANCE assay relative to control", "outline": "as §1"}},
  "data": [
    {"smiles": "CCc1nc(-c2ccc(F)cc2)c(-c2ccnc(NC(=O)C3CC3)c2)[nH]1", "values": [
      {"measurement": "Ratio", "setting": "[1]", "value": 2.5},
      {"measurement": "inhibition at 4 h, 10 µM", "setting": "hERG (KCNH2)", "value": 43.3, "unit": "%"},
      {"measurement": "remaining at 1 h", "setting": "[2]", "value": 95.2, "unit": "%"},
      {"measurement": "inhibition", "setting": "[3]", "value": 47, "unit": "%"},
      {"measurement": "inhibition at 10 µM", "setting": "CYP1A2", "value": 83.6, "unit": "%"},
      {"measurement": "inhibition", "setting": "[4]", "value": -9.7, "unit": "%"},
      {"measurement": "inhibition", "setting": "[5]", "value": 64.5, "unit": "%"},
      {"measurement": "inhibition", "setting": "[6]", "value": 93.6, "unit": "%"},
      {"measurement": "inhibition at 10 µM", "setting": "CYP2C9", "value": 83.6, "unit": "%"},
      {"measurement": "concentration at 2 h", "setting": "[7]", "value": 13.3, "unit": "ng/g"},
      {"measurement": "concentration at 10 min", "setting": "[8]", "value": 850, "unit": "ng/mL"},
      {"measurement": "inhibition", "setting": "[9]", "value": 74.4, "unit": "%"},
      {"measurement": "inhibition", "setting": "[10]", "value": 4.82, "unit": "%"},
      {"measurement": "inhibition", "setting": "[11]", "value": -4.86, "unit": "%"},
      {"measurement": "inhibition", "setting": "[12]", "value": -2.16, "unit": "%"},
      {"measurement": "inhibition", "setting": "[13]", "value": 5.58, "unit": "%"},
      {"measurement": "inhibition", "setting": "[14]", "value": 1.16, "unit": "%"},
      {"measurement": "inhibition", "setting": "[15]", "value": 2.96, "unit": "%"},
      {"measurement": "remaining at 4 h", "setting": "[16]", "value": 98.3, "unit": "%"},
      {"measurement": "inhibition", "setting": "[17]", "value": 94.7, "unit": "%"},
      {"measurement": "inhibition", "setting": "[18]", "value": 98.7, "unit": "%"},
      {"measurement": "inhibition", "setting": "[19]", "value": 2.06, "unit": "%"},
      {"measurement": "remaining at 2 h", "setting": "[20]", "value": 96.4, "unit": "%"},
      {"measurement": "inhibition", "setting": "[21]", "value": 10.7, "unit": "%"},
      {"measurement": "inhibition", "setting": "[22]", "value": 78.3, "unit": "%"}
    ]}
  ]
}
